Compound activity from PubChem BioAssay.
UBC13 polyUb – inhibitors of human UBC13 polyubiquitin chain formation; TR-FRET; P61088; inhibition, % at 20 µM; AID 485273; hit rate 0.47% among 330,000; in the data active means inhibition above about 45%, passing the limit was not always enough
Target sequence (P61088 whole entry, looked up): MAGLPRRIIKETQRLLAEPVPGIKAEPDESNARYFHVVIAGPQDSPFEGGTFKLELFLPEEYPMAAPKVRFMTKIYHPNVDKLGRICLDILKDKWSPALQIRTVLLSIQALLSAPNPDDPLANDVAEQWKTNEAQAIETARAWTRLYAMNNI
IDE cell activ – boosts human insulin-degrading enzyme activity in HEK cells | P14735 | FAbeta-B cleavage, fluorescence polarization; 0% vehicle, 100% cell-free pure enzyme wells | activation, % at 5.96 µM | hit rate 0.073% among 340,000 | AID 493087;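 active means activation above the mean of all tested compounds plus 3 SD, set per screening campaign, cut at about 17% in these data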
proCasp3 act – procaspase-3 (human) activation; P42574; recombinant procaspase-3 D3A, Ac-DEVD-pNA absorbance 405 nm; activation, % at 8.5 µM; hit rate 0.11% among 330,000;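 active means activation above the mean of all tested compounds plus 3 SD, cut at about 21% in these data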
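Assay system: Autoprocessing-dead procaspase-3 D3A mutant enzyme; also added: Ac-DEVD-pNA; doses: one concentration, 8.5 µM nominal, 0.8% DMSO; times: 1 h compound preincubation, 2 h substrate hydrolysis at 25 °C; technique: 405 nm absorbance of p-nitroaniline, reads at 0 and 120 min; measure: % activation between DMSO and enzyme-spiked controls; repeats: single replicate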
IDE cell inh – cellular human IDE inhibition | inhibition, % at 5.59 µM | hit rate 0.41% among 320,000 | HEK cells, FAbetaB cleavage, fluorescence polarization | P14735;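 active means percent inhibition above the average of all tested compounds plus 3 SD, set per screening campaign, cut at about 16% in these data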;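 further: IDE supplied by intact live HEK cells; FP after avidin binding of uncleaved biotin substrate so inhibition keeps polarization high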
procasp7 counter – activates human procaspase-7, counter-screen for procaspase-3 activators | hit rate 0.093% among 330,000 | activation, % at 8.5 µM | P55210 | recombinant procaspase-7, Ac-DEVD-pNA absorbance 405 nm; D23A/D198A/D206A triple mutant, cannot self-cleave; scale: DMSO 0, 5 µM enzyme 100 | AID 463210;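 active means percent activation above the screen-wide mean plus 3 SD, cut at about 25% in these data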
Target sequence (P55210 whole entry D23A/D198A/D206A): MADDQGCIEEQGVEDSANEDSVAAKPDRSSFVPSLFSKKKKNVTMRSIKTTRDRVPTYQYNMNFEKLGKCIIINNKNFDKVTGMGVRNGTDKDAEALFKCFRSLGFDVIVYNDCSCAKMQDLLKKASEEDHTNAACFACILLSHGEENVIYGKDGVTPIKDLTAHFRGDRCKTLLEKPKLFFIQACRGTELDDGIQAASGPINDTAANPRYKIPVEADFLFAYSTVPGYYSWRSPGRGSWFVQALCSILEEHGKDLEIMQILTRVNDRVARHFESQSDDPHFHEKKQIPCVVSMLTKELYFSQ
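Material: Procaspase-7 triple mutant (PC-7 D3A) | Quantity: 2 µM procaspase-7 mutant as dispensed | Reagent: DEVD-pNA substrate | Times: 1 h preincubation, 2 h reaction | Technique: 405 nm absorbance of p-nitroaniline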
PHOSPHO1 block – PHOSPHO1 (human) inhibition; recombinant PHOSPHO1, absorbance phosphatase assay; inhibition, % at 13.3 µM; hit rate 1.1% among 290,000; in the data active means inhibition above about 60%
IDE inh confirm – confirmation of human insulin-degrading enzyme inhibitors in cells. shares compounds with IDE cell inh. hit rate 51% among 1,200. inhibition, % at 5.59 µM. HEK cells, FAbetaB cleavage, fluorescence polarization;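 active means mean inhibition across triplicate wells above the cutoff set by the earlier primary insulin-degrading enzyme screen, cut at about 16% in these data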
HEK293 tox – HEK cell cytotoxicity, counter-screen for IDE inhibitors. hit rate 28% among 1,200. inhibition, % at 5.59 µM. HEK293 cytotoxicity, ATP luminescence. shares compounds with IDE cell inh; in the data active means inhibition above about 22%
Numbers stand for hits; n = inactive; x = no result shown. In the library only some 1.9% were active in any assay of this set; here they are far more common.

SMILES	UBC13 polyUb	IDE cell activ	proCasp3 act	IDE cell inh	procasp7 counter	PHOSPHO1 block	others
Cc1ccc2c(c1)=C/C(=C\c1c(O)[nH]c(=S)[nH]c1=O)C(=O)N=2	n	x	n	16	n	n
CC1(C)OC(c2ccccc2)=C/C(=C/C=C2C(=O)NC(=O)NC2=O)O1	n	n	n	50	n	n	IDE inh confirm=55;HEK293 tox=n
Cc1ccc2c(c1)=NC(=O)/C(=C/c1c(O)[nH]c(=O)[nH]c1=O)C=2	n	n	n	n	n	n
CC[C@H]1CN2CCC1C[C@@H]2[C@H](O)c1ccnc2ccc(OC)cc12 (stereo not given in full)	x	n	x	x	x	x
CSc1ccccc1NP1(=O)OCC(C)([N+](=O)[O-])CO1 (stereo not given)	x	n	x	x	x	x
CC(C)(C)c1ccc(C(=O)C2CCCN(C3CCC3)C2)cc1 (stereo not given)	n	n	n	n	n	60
CC(C(=O)O)N(C(=O)c1ccccc1)c1ccc(F)c(Cl)c1 (stereo not given)	n	n	n	n	n	n
COc1cc(/C=C/c2nc3ccccc3c(=O)n2-c2ccc(O)cc2)ccc1O	n	n	n	33	n	n	IDE inh confirm=111;HEK293 tox=34
CCOC(=O)c1c(/N=C/c2c(O)n(-c3ccccc3F)c(=S)[nH]c2=O)sc2c1CCCC2	n	n	n	n	n	94
OC(c1cccc(Cl)c1)(c1cccc(Cl)c1)C1CN2CCC1CC2 (stereo not given)	n	n	n	n	n	n
Cc1nn(CCC#N)c2c1P(=S)(N1CCCC1)OC(c1ccc(F)cc1)=N2 (stereo not given)	n	n	n	n	n	103
CCCc1nc2ccccc2c(=O)n1-c1ccc(O)cc1	n	n	n	n	n	63
CC1CCC(C(C)C)C(OC(=O)Cn2c(COc3ccccc3)[n+](C)c3ccccc32)C1 (stereo not given)	n	21	n	n	n	n
CCOc1ccc(N2C(=O)NC(=O)/C(=C\c3ccc(N4CCCCC4)o3)C2=O)cc1	n	n	n	n	n	n
CN(C)c1ccc2c(c1)N=C(c1ccco1)OP2(=S)N1CCOCC1 (stereo not given)	n	n	n	n	n	90
O=c1c2ccccc2nc(/C=C/c2ccc3c(c2)OCO3)n1-c1ccccc1	n	n	n	n	n	n
Cc1cc(C=C2C(=O)N(C)C(=S)N(C)C2=O)c(C)n1C1CCCCC1	n	n	n	n	n	65
O=C1C(=O)c2ccccc2-c2ccccc21	n	n	n	n	n	100
O=C1NC(=O)N(c2ccc3c(c2)OCO3)C(=O)/C1=C/c1ccc(N2CCCC2)o1	n	n	n	19	n	n	IDE inh confirm=29;HEK293 tox=n
COc1ccc(-n2c(/C=C/c3ccc(O)c(O)c3)nc3ccccc3c2=O)cc1	n	n	n	115	n	n	IDE inh confirm=116;HEK293 tox=23
OC(CNC1CCCCC1)C(F)(F)F (stereo not given)	n	20	n	n	n	n
CCOC(=O)c1ccc(NC(=O)N2C[C@@H]3C[C@@H](C2)c2cccc(=O)n2C3)cc1	n	n	n	n	n	n
O=c1[nH]c(=S)n(Cc2ccco2)c(O)c1C=NCc1cccs1	n	n	n	n	n	95
O=c1[nH]c(=O)n(Cc2ccco2)c(O)c1C=NC1CCN(Cc2ccccc2)CC1	n	x	n	n	n	n
CN(C)c1ccc(CCN2CCOCC2)cc1	n	n	n	n	n	x
SMILES	UBC13 polyUb	IDE cell activ	proCasp3 act	IDE cell inh	procasp7 counter	PHOSPHO1 block	others
CC1CCCCN1Cc1c[nH]c2ccccc12 (stereo not given)	n	n	n	n	n	n
CCc1ccc(N2C(=O)NC(=O)C(Cc3ccc(OC)cc3OC)C2=O)cc1 (stereo not given)	n	n	n	n	n	95
N[C@H](CO)Cc1ccccc1	x	n	x	x	x	x
CCN(CC)c1ccc(/C=N/c2sc3c(c2C#N)C2CCN3CC2)c(O)c1	x	n	n	20	n	n	IDE inh confirm=123;HEK293 tox=55
O=C(N/N=C/c1c(O)n(Cc2ccc(F)cc2)c(=O)[nH]c1=O)c1ccccc1	n	n	n	n	n	n
Cc1nc2ccccc2c(=O)n1-c1cccc(C(F)(F)F)c1	n	n	n	n	n	n
COC(=O)C1=C(c2ccc(-c3ccccc3)c(F)c2)C[C@@H]2CC[C@H]1N2C(=O)N1CCOCC1	n	n	n	n	n	x
CCN(CC)c1ccc(CNCCc2ccccc2F)cc1	n	n	n	n	n	n
O=C1NC(=O)N(Cc2ccc(F)cc2)C(=O)/C1=C\c1ccoc1	n	n	n	17	n	n
O=C(O)CCC(=O)NCCC1=c2ccccc2=N/C1=C\c1c(O)n(Cc2ccc(F)cc2)c(=S)[nH]c1=O	n	n	n	n	n	97
O=c1c2ccccc2nc(/C=C/c2ccccn2)n1-c1ccccc1	n	n	n	n	n	x
Cc1cc(OC(C)C(=O)NCc2ccncc2)c2c3c(c(=O)oc2c1)CCCC3 (stereo not given)	n	n	n	n	n	n
Cc1nc2ccccc2c(=O)n1-c1ccc(C(=O)O)cc1	n	18	n	n	n	n
CN1/C(=C\C=Nc2ccccc2)C(C)(C)c2ccccc21	n	n	n	n	n	n
Cc1cc(C=C2C(=O)NC(=S)NC2=O)c(C)n1C1CCCC1	n	n	n	n	n	n
Cc1ccc(N2C(=O)NC(=O)/C(=C\c3ccoc3)C2=O)cc1	n	n	n	20	n	n
CCCCCn1c(=O)c(C(=O)Nc2nc(CC(=O)OCC)cs2)c(O)c2ccccc21	n	n	n	n	n	n
O=C1NC(=S)N(c2ccc(F)cc2)C(=O)/C1=C\c1ccoc1	x	n	x	x	x	n
Cc1cccc(C#N)c1	n	n	n	n	n	x
CCc1ccc(-c2nn(Cc3ccccc3)cc2C=O)cc1	n	n	n	n	n	n
Clc1ccc(CO/N=C(\Cn2ccnc2)c2ccc(Cl)cc2Cl)c(Cl)c1	51	x	n	n	n	x
CCN(CC(=O)Nc1ccc(NC(C)=O)cc1)C(=O)CSC(c1ccccc1)c1ccccc1	n	n	n	n	n	x
O=C1NC(=O)N(Cc2ccccc2)C(=O)/C1=C\C=C\c1ccco1	n	n	n	17	n	n	IDE inh confirm=n;HEK293 tox=58
Clc1ccc(CSC(Cn2ccnc2)c2ccc(Cl)cc2Cl)cc1 (stereo not given)	n	n	n	n	n	n
Cc1nc2c(=O)n(C)c(=O)nc-2n(C)n1	n	n	n	n	n	68
Cc1cccc(NC(=O)N2CCCC2)c1	n	n	n	n	n	62
